Source: paper PMC2883079 (European Journal of Immunology, 2009)
“And” between values parts separate entries of the source, which are not always exact repeats. Equal entries are not always repeated. Where two headings read alike, the source gives them in different places. No end group written: not given here.

B1: CCL19: chemokine, positive control for mDC migration (protein, UniProt Q99731 22-98, looked up)
C-C motif chemokine 19: GTNDAEDCCLSVTQKPIPGYIVRNFHYLLIKDGCRVPAVVFTTLRGRQLCAPPDQPWVERIIQRLQRTSAKMKRRSS

Columns and labels:
[1] = test system: HEK293 cells expressing human CCR6; assay: Chemotaxis assay, HEK293 cells expressing human CCR6; format: cell-based; details: HEK293 cells overexpressing human CCR6, 5 h
Outline: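 48-well chemotaxis chamber, 5 h. Cells at 5×10^5 per mL in RPMI 1640 with 1% BSA, which also served as diluent and no-peptide control. CCL20 positive control. Migrated cells counted in three random ×400 fields per well, triplicate wells, as mean per field. MI = count at optimal concentration / control count. One-tailed Student's t-test. Representative of at least three experiments.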

[2] = test system: mature DC (mDC); assay: Chemotaxis assay, LPS-matured DC; format: cell-based, mouse; details: DC matured 24 h with 100 ng/mL E. coli LPS; 1.5 h
Outline: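 Mouse tibia/femur marrow at 3.75×10^5 cells/mL with GM-CSF supernatant (5%, 500 U/mL), refed day 3. Day 6 cultures then had LPS for 24 h. Phenotyped by flow for CD11c/MHC II, CD86, CD54, Gr1 and B220. 48-well chamber, 1.5 h, RPMI/1% BSA, cells at 5×10^5 per mL. CCL19 positive control. Three ×400 fields per well, triplicate wells, SD over nine counts, one-tailed t-test.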

[3] = cited from earlier work
[4] = test system: mouse CD4^+ T cells; assay: Chemotaxis assay, mouse CD4+ T cells; format: cell-based; details: 4 h
Outline: (§1)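 In 48-well chemotaxis chambers, cells migrated for 4 h. Human CD4+ cells came from Ficoll–Paque mononuclear cells of donor blood or bone marrow, with CCL20 as positive control. Mouse cells were splenic CD4+ from magnetic positive selection, CD4/CD3-stained, with CXCL12a as control. Cells were at 5×10^5/mL in RPMI 1640/1% BSA, the medium also used to dilute peptides. Three ×400 fields were counted per triplicate well. MI = migrated cells at optimal concentration / peptide-free control. One-tailed t-test.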

[5] = test system: immature DC (iDC), bone marrow-derived, 6 days in GM-CSF; assay: Chemotaxis assay, iDC cultured in GM-CSF for 6 days; format: cell-based, mouse; details: 1.5 h
[6] = test system: human CD4^+ T cells; assay: Chemotaxis assay, human CD4+ T cells; format: cell-based; details: for optimal concentration for chemotaxis / migratory index (MI): 4 h; for migratory index (MI): at optimal concentration
Outline: as §1

[7] = test system: immature DC (iDC), bone marrow-derived, 7 days in GM-CSF; assay: Chemotaxis assay, iDC cultured in GM-CSF for 7 days; format: cell-based, mouse
Outline: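 Mouse tibia/femur marrow cells were seeded at 3.75×10^5/mL in complete medium with 5% (500 U/mL) GM-CSF supernatant, refed on day 3. Loosely adherent cells were harvested on day 6 or day 7. Migration ran 1.5 h in 48-well chambers, cells at 5×10^5/mL in RPMI 1640/1% BSA, with CCL20 as positive control. Three ×400 fields were counted per triplicate well. MI = migrated cells at optimal peptide / control medium. One-tailed t-test, p<0.05.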

[8] = test system: CD4 T cells; assay: Chemotaxis of CD4 T cells; format: cell-based; details: species of cells not stated
Outline: as §1

[9] = Antimicrobial activity; format: cell-based; details: data not shown
[10] = test system: neutrophils; assay: Chemotaxis assay, peritoneal neutrophils; format: cell-based, mouse; details: at least 90% pure, positive control at 45 ng/mL
Outline: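 Mouse peritoneal neutrophils, identified by morphology and at least 90% pure. Tested in 48-well chemotaxis chambers with N-formylmethionyl leucyl phenylalanine as positive control and RPMI 1640/1% BSA as medium and no-peptide control. Cells at 5×10^5 per mL. Migrated cells counted in three random ×400 fields per well in triplicate wells. Reported as mean per field. One-tailed Student's t-test.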

[11] = d6iDC, p<0.05 vs control medium
[12] = d7iDC, at peak peptide concentration, 1.5 h

Row | Molecule | chemoattraction of CCR6-expressing cells (result in words) [1] | migration of mDC (result in words) [2] | optimal / only significant concentration for chemotaxis [4] [ng/mL] | optimal concentration for chemotaxis [6] [ng/mL] | migratory index (MI) [6] | further results
1 | CCL20: recognised chemokine ligand for the CCR6 receptor, positive control [reference compound] | can chemoattract these cells | – | – | – | – | –
2 | DPVTCIRNGGICQYRCIGLRHKIGTCGSPFKCCK (also: bicyclic or more (positions not given here)) [Defr1-Y5C] | unable to chemoattract these cells | Neither peptide could induce migration | 100 | 100 | 5.5 | antimicrobial activity (result in words) [3]: poor antimicrobial activity; migration of iDC (result in words) [5, 11]: Neither peptide could induce migration
3 | DPVTYIRNGGIAQYRAIGLRHKIGTAGSPFKCAK (disulfide (positions not given here)) [Defr1-1c^V] | unable to chemoattract these cells | Neither peptide could induce migration | 100 | 100 | 5.5 | migration of iDC (result in words) [5, 11]: Neither peptide could induce migration
4 | DPVTYIRNGGICQYRCIGLRHKIGTCGSPFKCCK (disulfide (positions not given here)) [Defr1] | neither Defr1 nor the six cysteine allele Defb8, can chemoattract these cells | do not show significant migration | 10 | 10 | 8 and 9 | peptide concentration giving peak migration ([7]; d7iDC, 1.5 h): 1 ng/mL; migratory index (MI) [7, 12]: ~3.5; migratory index (MI) ([7]; d7iDC, peptide at 0.1 ng/mL, p<0.05): 2.5; chemoattraction of CD4 T cells (result in words) [8]: attracting CD4 T cells; antimicrobial activity (result in words) [3]: potent antimicrobial activity; migratory index (MI) ([4]; at optimal concentration): 2.5; peptide concentration giving peak migration ([5]; d6iDC): 10 ng/mL; activity relative to Defr1 Y5C and Defr1-1c^V (peak concentration) [6]: tenfold more active
5 | ELDHCHTNGGYCVRAICPPSARRPGSCFPEKNPCCKYMK (also: bicyclic or more (positions not given here)) [Defb2] | – | do not show significant migration | – | – | – | migration of d7iDC (result in words) ([7]; all concentrations tested, p<0.05 vs control): statistically significant migration; migratory index (MI) [7, 12]: 3.0; chemoattraction of CD4 T cells (result in words) [8]: attracting CD4 T cells
6 | EPVSCIRNGGICQYRCIGLRHKIGTCGSPFKCCK (also: bicyclic or more (positions not given here)) [Defb8] | neither Defr1 nor the six cysteine allele Defb8, can chemoattract these cells | – | – | – | – | migration of iDC (result in words) ([5]; iDC, days of culture not stated (Fig. 4A)): can chemoattract iDC; antimicrobial activity (result in words) [9]: much reduced antimicrobial activity compared with Defr1
7 | N-formylmethionyl leucyl phenyalanine | – | – | – | – | – | migration of neutrophils (result in words) [10]: significant migration
8 | B1 | – | statistically significant migration | – | – | – | –
